Assay results as given in ChEMBL document CHEMBL1132381, “Pyrrolidine-3-carboxylic acids as endothelin antagonists. 4. Side chain conformational restriction leads to ET(B) selectivity” (J Med Chem, 1999).

Columns and labels:
[1] = target: Endothelin receptor, ET-A/ET-B (Homo sapiens) (UniProt P24530+P25101); assay: Ratio of binding affinity towards hETA to hETB; format: protein assay
In short: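 Ratio of IC50 values from two CHO membrane binding assays. Both run 3 h at 25 °C over 11 concentrations, 10^-10 to 10^-5 M, in duplicate, with at least 2 determinations each.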

Endothelin-1 receptor = target: T1, Endothelin-1 receptor (Homo sapiens, UniProt P25101); assay: Binding affinity towards human Endothelin A receptor (hET -A)
T1 sequence (P25101 whole entry): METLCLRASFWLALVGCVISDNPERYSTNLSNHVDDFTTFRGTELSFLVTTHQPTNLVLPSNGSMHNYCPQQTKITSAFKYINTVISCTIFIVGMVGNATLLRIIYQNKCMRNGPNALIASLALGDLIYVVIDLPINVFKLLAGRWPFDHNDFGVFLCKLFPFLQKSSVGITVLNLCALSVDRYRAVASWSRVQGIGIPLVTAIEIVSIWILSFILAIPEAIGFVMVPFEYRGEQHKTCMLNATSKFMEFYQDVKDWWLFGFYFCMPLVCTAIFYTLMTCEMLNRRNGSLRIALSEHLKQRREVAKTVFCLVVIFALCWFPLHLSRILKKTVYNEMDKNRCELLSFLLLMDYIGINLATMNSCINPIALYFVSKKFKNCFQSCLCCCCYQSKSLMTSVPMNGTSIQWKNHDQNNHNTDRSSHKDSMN

[2] = target: T2, Endothelin receptor type B (Homo sapiens, UniProt P24530); assay: Binding affinity towards human Endothelin B receptor (hET -B)
T2 sequence (P24530 whole entry): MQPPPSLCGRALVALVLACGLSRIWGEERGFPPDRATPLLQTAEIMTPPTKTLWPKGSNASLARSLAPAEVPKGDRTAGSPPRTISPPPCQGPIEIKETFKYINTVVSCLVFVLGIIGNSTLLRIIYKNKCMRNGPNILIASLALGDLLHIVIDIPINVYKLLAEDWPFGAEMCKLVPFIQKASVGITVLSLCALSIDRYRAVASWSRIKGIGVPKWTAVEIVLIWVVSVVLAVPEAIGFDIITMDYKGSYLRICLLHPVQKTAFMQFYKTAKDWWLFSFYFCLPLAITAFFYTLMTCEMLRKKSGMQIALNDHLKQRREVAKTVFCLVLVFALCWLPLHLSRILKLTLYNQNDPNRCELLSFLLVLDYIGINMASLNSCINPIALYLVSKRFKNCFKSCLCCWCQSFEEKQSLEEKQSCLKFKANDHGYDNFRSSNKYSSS

CHO = assay: Antagonistic activity was measured by ET receptor mediated hydrolysis of inositol phosphates; format: functional, cell-based; settings: Cricetulus griseus
In short: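 Inositol phosphate hydrolysis in human ETB-transfected CHO cells. Confluent cells labeled with 5 μCi/well [3H]myoinositol, then held 60 min at 37 °C in HEPES saline buffer with protease inhibitors and 10 mM LiCl. Compounds added, then 1 nM ET-1 challenge for 30 min at 37 °C. Total inositol phosphates measured; agonist activity assessed in the same run.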

Rattus norvegicus [3] = organism: Rattus norvegicus; assay: Clearance role of ET-B evaluated in terms of increase in circulating levels of ET-1 in rats; format: functional
[4] = Compound was evaluated for the biological half-life when administered through intravenous route; format: ADME, organism-based; settings: in vivo
[5] = Oral bioavailability in rat; settings: in vivo
Rattus norvegicus [6] = organism: Rattus norvegicus; assay: Clearance role of ET-B evaluated in terms of increase in mean arterial pressure (MAP) in rats; format: functional, Artery
[7] = Compound was evaluated for area under curve when administered through oral route to rat; settings: in vivo
Rattus norvegicus [8] = assay: Oral bioavailability in rat
[9] = Oral bioavailability in rat; settings: in vivo; remark: listed apart in the source
[10] = Compound was evaluated for area under curve when administered through oral route in rat; settings: in vivo

Structure (SMILES)	Ratio [1]	IC50 (Endothelin-1 receptor)	IC50 [2]	other results
COc1ccc([C@H]2[C@H](C(=O)O)[C@@H](c3ccc4c(c3)OCO4)CN2CC(=O)Nc2c(C(C)C)cccc2C(C)C)cc1	35	920 nM	26 nM	–
CCc1cccc(CC)c1NC(=O)CN1C[C@H](c2ccc3c(c2)OCO3)[C@@H](C(=O)O)[C@@H]1c1ccc(OC)cc1 (stereo in doubt; 19) [listing 1 of 2 here]	–	45 nM	1.4 nM	–
CCCOc1ccc([C@H]2[C@H](C(=O)O)[C@@H](c3ccc4c(c3)OCO4)CN2CC(=O)Nc2c(CC)cccc2CC)cc1 (stereo in doubt; 38) [A-192621]	–	8200 nM	6.4 nM	IC50 (CHO): 0.65 nM; ET-1 level (Rattus norvegicus [3]): 19 pg/mL; half-life [4]: 5 h; bioavailability [5]: 35%; MAP (Rattus norvegicus [6]): 150 mmHg; AUC [7]: 2500 ng·h/mL
COc1ccc([C@H]2[C@H](C(=O)O)[C@@H](c3ccc4c(c3)OCO4)CN2CC(=O)Nc2c(OC)cccc2OC)cc1	0.3	16 nM	57 nM	–
CCc1cc(C(=O)O)cc(CC)c1NC(=O)CN1C[C@H](c2ccc3c(c2)OCO3)[C@@H](C(=O)O)[C@@H]1c1ccc(OC)cc1	19	840 nM	44 nM	–
CCc1cccc(CC)c1NC(=O)CN1C[C@H](c2ccc3c(c2)OCO3)[C@@H](C(=O)O)[C@@H]1c1ccc(CCOC)cc1	3000	11000 nM	3.8 nM	–
CCc1cccc(C)c1NC(=O)CN1C[C@H](c2ccc3c(c2)OCO3)[C@@H](C(=O)O)[C@@H]1c1ccc(OC)cc1	4	15 nM	4 nM	–
CCc1cccc(CC)c1NC(=O)CN1C[C@H](c2ccc3c(c2)OCO3)[C@@H](C(=O)O)[C@@H]1c1ccc(OC(C)C)cc1	220	1500 nM	6.9 nM	–
COc1ccc([C@H]2[C@H](C(=O)O)[C@@H](c3ccc4c(c3)OCO4)CN2CC(=O)Nc2c(C)cccc2C)cc1	2	33 nM	16 nM	–
CCc1cccc(CC)c1NC(=O)CN1C[C@H](c2ccc3c(c2)OCO3)[C@@H](C(=O)O)[C@@H]1c1ccc(OCCOC)cc1 (stereo in doubt; 39) [listing 1 of 2 here]	–	3700 nM	0.85 nM	half-life [4]: 2.6 h; AUC [7]: 650 ng·h/mL
CCc1cccc(CC)c1NC(=O)CN1C[C@H](c2ccc3c(c2)OCO3)[C@@H](C(=O)O)[C@@H]1c1ccc(OCCOC)cc1 (stereo in doubt; 34) [listing 1 of 2 here]	–	4200 nM	1.1 nM	–
CCc1cccc(CC)c1NC(=O)CN1C[C@H](c2ccc3c(c2)OCO3)[C@@H](C(=O)O)[C@@H]1c1ccc(OCCOC)cc1 (stereo in doubt; 39) [listing 2 of 2 here]	4400	–	–	bioavailability (Rattus norvegicus [8]): 9%
CCc1cccc(OC)c1NC(=O)CN1C[C@H](c2ccc3c(c2)OCO3)[C@@H](C(=O)O)[C@@H]1c1ccc(OC)cc1	34	200 nM	5.8 nM	–
CCCc1cccc(CCC)c1NC(=O)CN1C[C@H](c2ccc3c(c2)OCO3)[C@@H](C(=O)O)[C@@H]1c1ccc(OC)cc1	0.03	12 nM	460 nM	–
COc1ccc([C@H]2[C@H](C(=O)O)[C@@H](c3ccc4c(c3)OCO4)CN2CC(=O)Nc2ccc(C)c(C)c2)cc1	0.06	50 nM	830 nM	–
CCc1cc(CC)c(NC(=O)CN2C[C@H](c3ccc4c(c3)OCO4)[C@@H](C(=O)O)[C@@H]2c2ccc(OC)cc2)c(CC)c1	7	10 nM	1.5 nM	–
CCOc1ccc([C@H]2[C@H](C(=O)O)[C@@H](c3ccc4c(c3)OCO4)CN2CC(=O)Nc2c(CC)cccc2CC)cc1 (stereo in doubt; 31) [listing 1 of 2 here]	–	910 nM	3.6 nM	–
CCOc1ccc([C@H]2[C@H](C(=O)O)[C@@H](c3ccc4c(c3)OCO4)CN2CC(=O)Nc2c(CC)cccc2CC)cc1 (stereo in doubt; 31) [listing 2 of 2 here]	250	–	–	–

Structure (SMILES)	Ratio [1]	IC50 (Endothelin-1 receptor)	IC50 [2]	other results
CCc1cccc(CC)c1NC(=O)CN1C[C@H](c2ccc3c(c2)OCO3)[C@@H](C(=O)O)[C@@H]1c1ccc(OC)cc1 (stereo in doubt; 36) [listing 1 of 2 here]	330	–	–	–
CCCOc1ccc([C@H]2[C@H](C(=O)O)[C@@H](c3ccc4c(c3)OCO4)CN2CC(=O)Nc2c(CC)cccc2CC)cc1 (stereo in doubt; 32)	820	–	–	–
CCOc1ccc([C@H]2[C@H](C(=O)O)[C@@H](c3ccc4c(c3)OCO4)CN2CC(=O)Nc2c(CC)cccc2CC)cc1 (stereo in doubt; 37) [listing 1 of 2 here]	–	340 nM	1.2 nM	IC50 (CHO): 7.9 nM; half-life [4]: 3.1 h; bioavailability [9]: 37%; AUC [7]: 3400 ng·h/mL
CCc1cc(F)cc(CC)c1NC(=O)CN1C[C@H](c2ccc3c(c2)OCO3)[C@@H](C(=O)O)[C@@H]1c1ccc(OC)cc1	24	22 nM	0.8 nM	–
COc1ccc([C@H]2[C@H](C(=O)O)[C@@H](c3ccc4c(c3)OCO4)CN2CC(=O)Nc2c(Br)cccc2Br)cc1	6	61 nM	10 nM	–
COc1ccc([C@H]2[C@H](C(=O)O)[C@@H](c3ccc4c(c3)OCO4)CN2CC(=O)Nc2c(C)cccc2C(C)C)cc1	5	100 nM	20 nM	–
COc1ccc([C@H]2[C@H](C(=O)O)[C@@H](c3ccc4c(c3)OCO4)CN2CC(=O)Nc2cc(C)cc(C)c2)cc1	0.06	160 nM	2700 nM	–
CCc1cccc(CC)c1NC(=O)CN1C[C@H](c2ccc3c(c2)OCO3)[C@@H](C(=O)O)[C@@H]1c1ccc(OC)cc1 (stereo in doubt; 19) [listing 2 of 2 here]	32	–	–	–
COc1ccc([C@H]2[C@H](C(=O)O)[C@@H](c3ccc4c(c3)OCO4)CN2CC(=O)Nc2ccc(C)cc2C)cc1	0.3	25 nM	74 nM	–
CCc1cccc(CC)c1N(C)C(=O)CN1C[C@H](c2ccc3c(c2)OCO3)[C@@H](C(=O)O)[C@@H]1c1ccc(OC)cc1	0.3	190 nM	600 nM	–
CCCc1cccc(CC)c1NC(=O)CN1C[C@H](c2ccc3c(c2)OCO3)[C@@H](C(=O)O)[C@@H]1c1ccc(OC)cc1	0.2	15 nM	82 nM	–
COc1ccc([C@H]2[C@H](C(=O)O)[C@@H](c3ccc4c(c3)OCO4)CN2CC(=O)Nc2cc(C)ccc2C)cc1	0.4	33 nM	82 nM	–
CCCOc1ccc([C@H]2[C@H](C(=O)O)[C@@H](c3ccc4c(c3)OCO4)CN2CC(=O)Nc2c(CC)cccc2CC)cc1 (stereo in doubt; 32) [A-192621]	–	9900 nM	12 nM	–
CCCOc1ccc([C@H]2[C@H](C(=O)O)[C@@H](c3ccc4c(c3)OCO4)CN2CC(=O)Nc2c(CC)cccc2CC)cc1 (stereo in doubt; 38)	1300	–	–	–
CCc1cccc(CC)c1NC(=O)CN1C[C@H](c2ccc3c(c2)OCO3)[C@@H](C(=O)O)[C@@H]1c1ccc(OCCOC)cc1 (stereo in doubt; 34) [listing 2 of 2 here]	4000	–	–	–
COc1ccc([C@H]2[C@H](C(=O)O)[C@@H](c3ccc4c(c3)OCO4)CN2CC(=O)Nc2cccc(C)c2C)cc1	0.2	16 nM	81 nM	–
CCOc1ccc([C@H]2[C@H](C(=O)O)[C@@H](c3ccc4c(c3)OCO4)CN2CC(=O)Nc2c(CC)cccc2CC)cc1 (stereo in doubt; 37) [listing 2 of 2 here]	280	–	–	–
CCc1cccc(CC)c1NC(=O)CN1C[C@H](c2ccc3c(c2)OCO3)[C@@H](C(=O)O)[C@@H]1c1ccc(OC)cc1 (stereo in doubt; 36) [listing 2 of 2 here]	–	89 nM	0.27 nM	AUC [10]: 3900 ng·h/mL; half-life [4]: 6.4 h; bioavailability [9]: 49%
